# Experimental data pooled from the literature.
# Compare with care: the assays were run in different laboratories.
Structure (SMILES),assay,system,setting,kinetic solubility
Cc1noc([C@H](Cc2c[nH]cn2)NC(=O)CN(CCCc2ccccc2)CC(=O)O)n1,,PBS,"24 h, pH 7.4",198 µM
CCCCOC(=O)NS(=O)(=O)c1sc(CC(C)C)cc1-c1ccc2c(c1)CN(C(C)=O)C2,,aqueous buffer,"pH 7.4, 37 °C",30 µM
CN[C@H]1CCN(c2ccc(Nc3cc(NC4CC4)n4ncc(C#N)c4n3)cc2NC(C)=O)C1,shake flask,PBS,"24 h, pH 7.4, 22 °C",49 µg/mL
CCn1cc(-c2cc(Cn3ccnc3)cc3c2OCCN([C@H](c2cc(OC)ccn2)C2CC2)C3=O)c(C(F)(F)F)n1,,PBS,"1 h, pH 7.4",74 µM
Cc1cc(Nc2ccc(C(F)(F)F)cc2)c2ccccc2n1,,simulated gastric fluid,"pH 2, acidic",> 330 µM
O=C(/C=C/c1cccnc1)NCCCCC1CCN(C(=O)c2ccccc2)CC1,,PBS,"90 min, pH 7.4",225 µM
CCOC(=O)NS(=O)(=O)c1sc(CC(C)C)cc1-c1ccc2c(c1)CN(C)C(=O)C2,,aqueous buffer,"pH 7.4, 37 °C",61 µM
CC(=O)Nc1cc(Nc2cc(NC3CC3)n3ncc(C#N)c3n2)ccc1N1CCC[C@H](O)C1,shake flask,PBS,"24 h, pH 7.4, 22 °C",37 µg/mL
CCCC#Cc1ccc([C@@H](CO)C(=O)N[C@H](C)c2ccccc2)cc1,,PBS,pH 7.4,7.4 µM
COC(=O)[C@H](Cc1c[nH]cn1)NC(=O)CN(CC(=O)O)Cc1ccccc1,,PBS,"24 h, pH 7.4",154 µM
CCCCOC(=O)NS(=O)(=O)c1sc(CC(C)C)cc1-c1ccc2c(c1)CCN(C(C)=O)C2,,aqueous buffer,"pH 7.4, 37 °C",45 µM
Cc1cc(Nc2ccc(S(F)(F)(F)(F)F)cc2)n2ccnc2n1,,PBS,pH 6.5,8.9 µM
O=C(O)CN(CCCc1ccccc1)CC(=O)N[C@H](CO)Cc1c[nH]cn1,,PBS,"24 h, pH 7.4",180 µM
CN[C@H]1CCCN(c2ccc(Nc3cc(NC4CC4)n4ncc(C#N)c4n3)cc2NC(C)=O)C1,shake flask,PBS,"24 h, pH 7.4, 22 °C",54 µg/mL
CNC(=O)[C@H](Cc1c[nH]cn1)NC(=O)CN(CCCc1ccccc1)CC(=O)O,,PBS,"24 h, pH 7.4",170 µM
CC(=O)Nc1cc(Nc2cc(NC3CC3)n3ncc(C#N)c3n2)ccc1N(C)CC1COC1,shake flask,PBS,"24 h, pH 7.4, 22 °C",0.2 µg/mL
COC(=O)[C@H](Cc1c[nH]cn1)NC(=O)CN(CCCc1ccccc1)CC(=O)O,,PBS,"24 h, pH 7.4",199 µM
CC(=O)Nc1cc(Nc2cc(NC3CC3)n3ncc(C#N)c3n2)ccc1N1CCNCC1,shake flask,PBS,"24 h, pH 7.4, 22 °C",52 µg/mL
CC[C@H](NC(=O)[C@H](CS(=O)(=O)CC1CC1)N[C@@H](c1ccc(F)cc1)C(F)(F)F)C(=O)C(=O)NC1CC1,,PBS,pH 7.4,223 µM
COc1ccn2c(Nc3ccccc3F)c(-c3ccncn3)nc2c1,,aqueous buffer,24 h,163 µM
CC(=O)Nc1cc(Nc2cc(NC3CC3)n3ncc(C#N)c3n2)ccc1N(C)C[C@@H]1CCCN1,shake flask,PBS,"24 h, pH 7.4, 22 °C",68 µg/mL
